# Source: PubChem
# Runt-CBFb FRET – blocks binding of human RUNX1 Runt domain to CBFb | inhibition, % at 20 µM | Q01196+Q13951 | 220,000 compounds, 0.46% hits | Cerulean-Runt/Venus-CBFb FRET ratio 530/480, 1 h;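 active = inhibition over about 50% at 20 µM in the single-dose screen, limit read from the data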;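 also: 0% = DMSO wells and 100% = excess unlabeled CBFb competitor control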
#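 System: Cerulean-labeled Runt domain protein | Quantity: 100 nM of each labeled protein | Schedule: 1 h compound exposure, room temperature | Detection: Fluorescence energy transfer, 422 nm excitation, 530/480 nm emission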
# EBV gp42 block – inhibitors of Epstein-Barr virus glycoprotein 42; Q1HVG2; Fluorescence polarization binding assay, mP read-out; inhibition, % (tested at 21.74 µM); 220,000 compounds, 0.42% hits; AID 1085; in the data active = inhibition above about 50%
# MEX-5 binding – C. elegans MEX-5 TCR-2 RNA binding activity | MEX-5/FITC-TCR2 RNA binding, fluorescence polarization; active compounds read low | activity score (negative = inhibition of binding), % at 10 µM | 300,000 compounds, 0.38% hits;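 active = inhibition past about -25% in most replicates, and total fluorescence under double the plate's negative control median, limit read from the data; inconclusive = replicates evenly split on the limit, or fluorescence at least double controls; inactive = too little inhibition in most replicates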;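 also: 0% = DMSO and -100% = 5 µM competing unlabeled TCR2 RNA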
# RanGTP-Impb inh – disruptors of Ran-importin-beta complex formation – biochemical, FRET, CFP-Ran, YFP-importin-beta, homogeneous, primary screen; inhibition, % (no concentration beside the values); AID 2216; 300,000 compounds, 1.1% hits; cell-free CFP-Ran/YFP-importin-beta FRET ratio;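 active = more than half of the replicate wells show a fall in the fluorescence ratio signal beyond about 16%, limit read from the data, passing the limit was not always enough; inconclusive = exactly half of the replicate wells pass the set limit; inactive = fewer than half of replicates pass the limit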;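 also: 0% = DMSO wells and 100% = Ran loaded with GDP instead of GTP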
# Runt-SMMHC FRET – inhibitors of human RUNX1 Runt domain binding to CBFb-SMMHC | Q01196+Q13951 | Cerulean-Runt/Venus-CBFb-SMMHC FRET ratio 530/480, 1 h | inhibition, % at 20 µM | 220,000 compounds, 0.74% hits;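 active = mean inhibition across duplicate retests at 20 µM reaching about 50%, limit read from the data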;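 also: 0% = DMSO wells and 100% = wells with excess untagged CBFb-SMMHC; inhibitors lower the FRET ratio by blocking Runt binding to CBFb-SMMHC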
# LANA-H2B inh – blocks KSHV LANA binding to histone H2A/H2B | cell-free LANA-H2A/H2B peptide, fluorescence polarization | inhibition, % (test concentration not listed) | 320,000 compounds, 0.6% hits; in the data active = inhibition mostly above about 10%, no sharp cut-off; inactive = mostly below about 6.7%
# * = called active by the depositor; u = inconclusive; x = no result given. A selection: hits, their analogues and other compounds. The true share with any hit is near 2.4%.
SMILES,Runt-CBFb FRET,EBV gp42 block,MEX-5 binding,RanGTP-Impb inh,Runt-SMMHC FRET,LANA-H2B inh
COc1cccc(CN2CC(C(=O)NCCc3ccc(C)o3)CCC2=O)c1 (stereo not drawn),x,x,-1,-1,x,-1
CC(C)(C)N(Cc1ccccc1)C(=O)COC(=O)c1ccc(Br)o1,x,x,x,x,x,-3
CC1(C)CC(=O)C=C(Nc2cccc(C(F)(F)F)c2)C1,x,x,4,u,x,7
COc1ccccc1-c1nc2s/c(=C\c3cccs3)c(=O)n2n1,0,-11,-1,0,-12,-2
O=C(O)C1Nc2ccc(OC(F)(F)F)cc2C2C=CCC12 (stereo not drawn),x,x,-17,2,x,7
O=C(CSc1nnc2c(n1)[nH]c1ccccc12)Nc1cccc(S(=O)(=O)N2CCOCC2)c1,2,-11,-1,3,-4,3
NC(=O)NC(=O)C(c1ccccc1)N1CCN(S(=O)(=O)Cc2ccccc2)CC1 (stereo not drawn),x,x,x,x,x,-5
O=C(Nc1cc(C(F)(F)F)ccc1N1CCOCC1)C1CCCO1 (stereo not drawn),x,x,x,x,x,0
CCCCCc1c(C)nc(SCC(=O)O)[nH]c1=O,2,-7,0,3,2,4
Cc1ccc(/C=C/C2=Cc3c(sc(NC(=O)CSc4n[nH]c(N)n4)c3C#N)C(C)(C)C2)o1,19,77*,4,-11,12,3
COc1ccc(CCNC(=O)COc2nsnc2N2CCOCC2)cc1OC,-1,82*,-4,1,0,-1
Cc1ccccc1NC(=O)CN1C(=O)S/C(=C\c2ccc(-c3cc(C(=O)O)ccc3C)o2)C1=O,11,-68,-54*,-106,18,x
CSCCC(NS(=O)(=O)c1ccc(C)cc1)C(=O)N1CCCCCCC1 (stereo not drawn),x,x,x,x,x,3
Cc1ccc2nc3c(cc(C#N)c(=O)n3CCN3CCOCC3)c(=O)n2c1,146*,x,x,x,63*,x
CCNC(=O)/C(C#N)=C/c1c(N2CCN(c3ccccc3)CC2)nc2c(C)cccn2c1=O,x,x,-2,20*,x,2
O=c1oc2ccc3ccccc3c2cc1-c1nnc(-c2ccccc2)o1,76*,-14,-3,122*,39,-3
O=C1Nc2ccc(Cl)cc2C12Nc1ccccc1-c1nnc(SCc3ccccc3F)nc1O2 (stereo not drawn),-3,102*,-7,1,-5,-1
COc1cccc(CC(=O)Nc2ccc(S(=O)(=O)Nc3nc(C)cc(C)n3)cc2)c1,-1,-6,-2,-2,-1,-8
Cc1c(NC(=O)C(C)N(c2ccccc2)S(C)(=O)=O)c(=O)n(-c2ccccc2)n1C (stereo not drawn),-1,-1,1,2,0,40*
O=C(Nc1ccc2c(c1)OCCO2)C1CC(c2ccccc2Cl)=NO1 (stereo not drawn),x,x,2,-3,x,9.2*
CC1(C)Cc2c(C#N)c(N3CCN(C(=O)c4ccco4)CC3)nc(-c3ccco3)c2CS1,-8,1,2,10,-40,0
N#Cc1c2c(c(NCCCN3CCOCC3)n3c1nc1ccccc13)CCC2,12,-20,-2,-3,37,4
O=C(c1ccco1)N1CCN(C(=O)C2CC(=O)N(c3ccccc3)C2)CC1 (stereo not drawn),x,x,0,1,x,-5
O=[N+]([O-])c1ccc(-c2nc3ccc([N+](=O)[O-])cc3[nH]2)cc1,0,75*,-2,2,-1,2
O=C(O)C1CCCCC1C(=O)Nc1ccc(S(=O)(=O)N2CCCC2)cc1 (stereo not drawn),x,x,0,3,x,3
SMILES,Runt-CBFb FRET,EBV gp42 block,MEX-5 binding,RanGTP-Impb inh,Runt-SMMHC FRET,LANA-H2B inh
O=C(Cn1c2ccccc2c(=O)c2ccccc21)N/N=C/c1cc([N+](=O)[O-])ccc1N1CCCCCC1,-44,-93,-1,-4,-91,2
COc1ccc(S(=O)(=O)C(C#N)c2nc3ccccc3nc2N2CCC(C)CC2)cc1 (stereo not drawn),-1,x,-47*,27*,-6,-11
CC(C)(C)c1ccc(C(=O)NNc2cc(N3CCOCC3)nc(N3CCOCC3)n2)cc1,-1,-14,0,85*,-6,4
O=c1cc(N2CCc3ccccc3C2)[nH]c(=O)n1Cc1ccc(F)cc1,2,-10,0,80*,16,3
C/C=C(\C)CN1CCC(n2nccc2NC(=O)c2ccc3c(c2)OCO3)CC1,x,x,-1,3,x,75*
N=c1c(C(=O)NC2CCCC2)cc2c(=O)n3ccccc3nc2n1CCCN1CCOCC1,x,x,-1,140*,x,1
CCOc1ccccc1NC(=O)CN1CCC(C(=O)c2ccc(OC)cc2)CC1,x,x,-1,3,x,3
CCN(CC)C(=O)C[n+]1cccc(C(N)=O)c1,1,-6,1,5,6,-2
Cc1ccc(CSCc2ccc(C(=O)NCCC(C)C)o2)cc1,x,x,1,2,x,-6
COc1ccccc1NC(=S)N(Cc1ccco1)Cc1cc2cc(C)ccc2[nH]c1=O,14,3,-1,2,6,2
N#CC1=C(N)C(C#N)(C#N)C(c2cccnc2)C2CCCC=C12 (stereo not drawn),-42,49,-26*,-31,-34,5
COCCCNC(=S)NCCNc1nc2cc(C)cc(C)c2cc1C#N,34,-8,0,0,45,-3
COc1c(O)cccc1[C@H](O)C1CCN(CCc2ccc(F)cc2)CC1,x,x,-39*,-49,x,2
Cn1ccnc1C(=O)C1CCCN(Cc2cn[nH]c2-c2ccc(-c3ccccc3)cc2)C1 (stereo not drawn),0,1,0,0,-1,18*
CC(C)(C)N(Cc1ccccc1)C(=O)c1ccc(Br)o1,-1,-4,-2,-4,-2,9.6*
Cc1occc1C(=O)N1CCCC(CCC(=O)NCc2ccc(F)c(F)c2)C1 (stereo not drawn),-3,-6,-2,4,-4,4
COc1ccc(NC(=O)c2nc[nH]c2C(=O)N2CCN(C(=O)OC(C)(C)C)CC2)cc1,0,15,5,25*,0,1
O=C(CN1C(=O)CSc2ccc(S(=O)(=O)N3CCOCC3)cc21)NCCCN1CCCCC1,x,x,3,u,x,2
NC(=S)c1cc2cc(Br)ccc2oc1=O,x,2,3,3,-7,-5
CCCOC(=O)c1ccc(NC(=O)c2c(Cl)ccc(Cl)c2OC)cc1,2,-1,1,31*,6,-5
COCCn1c(N)c(S(=O)(=O)c2cccs2)c2nc3ccccc3nc21,10,4,-4,-15,20,-1
O=C1CCNc2cc3ccccc3cc21,16,48,-5,38*,75*,2
CN(C)c1ccc(/C=c2/sc3n(c2=O)NC2(c4ccccc4)N(C)C(=O)N(C)C2(c2ccccc2)N=3)cc1 (stereo not drawn),-12,50*,1,20*,-43,1
O=C(COC(=O)c1c2c(nc3ccccc13)/C(=C/c1ccco1)CC2)NC1CCCC1,17,83*,0,-131,x,x
